Laboratory results as given in ChEMBL document CHEMBL4152190, “Microwave-assisted one-pot synthesis of new phenanthrene fused-tetrahydrodibenzo-acridinones as potential cytotoxic and apoptosis inducing agents” (Eur J Med Chem, 2018).
The source made the active and inactive calls. No cut-off for these calls is given here.

Columns and labels:
PC-3 = assay: Cytotoxicity against human PC3 cells after 48 hrs by MTT assay; assay type: functional, cell-based; settings: PC-3, 48 h
Method in brief: (§1)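 ATCC lines grown in DMEM or RPMI with 10% FBS and antibiotic-antimycotic, 37 °C, 5% CO2. Seeded at 3×10^4 cells/well, 24 h before dosing with vehicle (DMSO) controls. […] Cisplatin as reference.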

SK-OV-3 [1] = assay: Cytotoxicity against human SKOV3 cells after 48 hrs by MTT assay; assay type: functional, cell-based; settings: SK-OV-3, 48 h; method in brief: as §1
HeLa = assay: Cytotoxicity against human HeLa cells after 48 hrs by MTT assay; assay type: functional, cell-based; method in brief: as §1
HEK-293T = assay: Cytotoxicity against human HEK293T cells after 48 hrs by MTT assay; assay type: cell-based; method in brief: as §1
HT-1080 = assay: Cytotoxicity against human HT1080 cells after 48 hrs by MTT assay; assay type: functional, cell-based; settings: HT-1080, 48 h; method in brief: as §1
SK-OV-3 [2] = assay: Cell cycle arrest in human SKOV3 cells assessed as decrease in cells at G0/G1 phase at 0.1 to 0.5 uM after 24 hrs by propidium iodide staining-based flow cytometric analysis; assay type: functional
Method in brief: (§2)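 SKOV-3 cells (1×10^6/well) exposed 24 h, trypsinised, washed in PBS, fixed in 70% ethanol 30 min at 4 °C, stained 15 min in the dark at room temperature with PBS containing propidium iodide, Triton X and DNase-free RNase A. DNA content read by flow cytometry (15,000 events per methods; legend cites 10,000 cells). G0/G1, S and G2/M percentages taken from instrument software.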

SK-OV-3 [3] = assay: Cell cycle arrest in human SKOV3 cells assessed as accumulation of cells at S phase at 0.5 uM after 24 hrs by propidium iodide staining-based flow cytometric analysis (reference value: 5%); assay type: functional; method in brief: as §2
Homo sapiens [4] = organism: Homo sapiens; assay: Inhibition of F-actin polymerization in human SKOV3 cells assessed as decrease in F-actin extensions at 0.1 to 0.5 uM after 24 hrs by rhodamine-phalloidin/[…] staining-based confocal fluorescence microscopic analysis; assay type: cell-based
Method in brief: (§3)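 SKOV-3 cells (1×10^6/well) on coverslips, grown 24 h, then exposed 24 h. Washed, fixed in 4% paraformaldehyde in PBS, stained with rhodamine-phalloidin (F-actin) and […] (nuclei), mounted in anti-fade medium, and imaged by confocal microscopy at 20×.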

SK-OV-3 [5] = assay: Induction of apoptosis in human SKOV3 cells assessed as increase in pyknotic nuclei at 0.1 to 0.5 uM after 24 hrs by […] staining-based fluorescence microscopic analysis; assay type: functional, cell-based
Method in brief: (§4)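 SKOV-3 cells on coverslips (5×10^5/well), adhered 24 h, then exposed 24 h. Fixed in 4% formaldehyde 10 min at 4 °C, stained with […] (5 µg/mL) 30 min at room temperature, and nuclear morphology scored by fluorescence microscopy (ex 350/em 460 nm, 20×).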

SK-OV-3 [6] = assay: Induction of oxidative stress in human SKOV3 cells assessed as ROS generation by measuring fluorescence intensity at 0.5 uM after 24 hrs by carboxy-H2DCFDA dye-based flow cytometric analysis (reference value: 100%); assay type: functional
Method in brief: (§5)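 SKOV-3 cells (2×10^5/well) exposed 24 h, trypsinised, and loaded with 10 µM carboxy-H2DCFDA in PBS 15 min at room temperature in the dark. After washing, green DCF fluorescence was read by flow cytometry and expressed as % of control (100%).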

SK-OV-3 [7] = assay: Induction of apoptosis in human SKOV3 cells assessed as increase in caspase3 activity at 0.5 uM using Ac-DEVDpNA as substrate pretreated for 24 hrs followed by substrate addition and measured for 2 hrs by colorimetric analysis relative to control; assay type: functional
Method in brief: (§6)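 SKOV-3 cells (2×10^5/well) exposed 24 h, trypsinised, lysed 20 min, and lysate cleared at 15000 rpm for 10 min at 4 °C. Supernatant incubated with reaction buffer and Ac-DEVD-pNA 2 h at 37 °C, then read at 405 nm. Activity expressed as fold of untreated control (set to 1).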

SK-OV-3 [8] = assay: Cell cycle arrest in human SKOV3 cells assessed as accumulation of cells at S phase at 0.1 uM after 24 hrs by propidium iodide staining-based flow cytometric analysis (reference value: 5%); assay type: functional; method in brief: as §2
SK-OV-3 [9] = assay: Induction of oxidative stress in human SKOV3 cells assessed as ROS generation by measuring fluorescence intensity at 0.1 uM after 24 hrs by carboxy-H2DCFDA dye-based flow cytometric analysis (reference value: 100%); assay type: functional; method in brief: as §5
SK-OV-3 [10] = assay: Induction of apoptosis in human SKOV3 cells assessed as increase in caspase3 activity at 0.1 uM using Ac-DEVDpNA as substrate pretreated for 24 hrs followed by substrate addition and measured for 2 hrs by colorimetric analysis relative to control; assay type: functional; method in brief: as §6
SK-OV-3 [11] = assay: Inhibition of spheroid growth in human SKOV3 cells at 0.5 uM after 72 hrs by phase contrast microscopic analysis; assay type: functional, cell-based
Method in brief: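 SKOV-3 cells (5000/well) in ultra-low-attachment round-bottom wells, grown 2 days to form spheroids, then exposed for 72 h. Spheroid growth and surface area assessed by phase contrast microscopy.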

[12] = Selectivity index, ratio of IC50 for cytotoxicity against human HEK293T cells to IC50 for cytotoxicity against human SKOV3 cells after 48 hrs by MTT assay; assay type: toxicity, cell-based; settings: HEK293T cells versus SKOV3 cells, read-out: Ratio IC50
SK-OV-3 [13] = assay: Induction of apoptosis in human SKOV3 cells assessed as chromatin condensation at 0.1 to 0.5 uM after 24 hrs by […] staining-based fluorescence microscopic analysis; assay type: functional, cell-based; method in brief: as §4
SK-OV-3 [14] = assay: Induction of apoptosis in human SKOV3 cells assessed as increase in horse shoe shaped nuclei at 0.1 to 0.5 uM after 24 hrs by […] staining-based fluorescence microscopic analysis; assay type: functional, cell-based; method in brief: as §4
SK-OV-3 [15] = assay: Cell cycle arrest in human SKOV3 cells assessed as accumulation of cells at G2/M phase at 0.2 uM after 24 hrs by propidium iodide staining-based flow cytometric analysis (reference value: 14.7%); assay type: functional; method in brief: as §2
SK-OV-3 [16] = assay: Cell cycle arrest in human SKOV3 cells assessed as accumulation of cells at G2/M phase at 0.1 uM after 24 hrs by propidium iodide staining-based flow cytometric analysis (reference value: 14.7%); assay type: functional; method in brief: as §2
SK-OV-3 [17] = assay: Cell cycle arrest in human SKOV3 cells assessed as accumulation of cells at S phase at 0.2 uM after 24 hrs by propidium iodide staining-based flow cytometric analysis (reference value: 5%); assay type: functional; method in brief: as §2
SK-OV-3 [18] = assay: Induction of apoptosis in human SKOV3 cells assessed as nuclear fragmentation at 0.1 to 0.5 uM after 24 hrs by […] staining-based fluorescence microscopic analysis; assay type: functional, cell-based; method in brief: as §4
Homo sapiens [19] = organism: Homo sapiens; assay: Inhibition of F-actin polymerization in human SKOV3 cells assessed as induction of stress fibers disruption around nucleus at 0.1 to 0.5 uM after 24 hrs by rhodamine-phalloidin/[…] staining-based confocal fluorescence microscopic analysis; assay type: cell-based; method in brief: as §3
SK-OV-3 [20] = assay: Induction of apoptosis in human SKOV3 cells assessed as disruption of mitochondrial membrane potential at 0.1 to 0.5 uM after 24 hrs by JC-1 dye-based fluorescence microscopic analysis; assay type: functional, cell-based
Method in brief: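 SKOV-3 cells at 5×10^5 cells/mL, adhered overnight, exposed 24 h with DMSO-treated controls. Stained with JC-1 (5 µg/mL in PBS) 30 min at room temperature, washed, and imaged in red (J-aggregate) and green (monomer) channels by fluorescence microscopy at 20×.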

SK-OV-3 [21] = assay: Induction of oxidative stress in human SKOV3 cells assessed as ROS generation by measuring fluorescence intensity at 0.2 uM after 24 hrs by carboxy-H2DCFDA dye-based flow cytometric analysis (reference value: 100%); assay type: functional; method in brief: as §5
SK-OV-3 [22] = assay: Cell cycle arrest in human SKOV3 cells assessed as accumulation of cells at G2/M phase at 0.5 uM after 24 hrs by propidium iodide staining-based flow cytometric analysis (reference value: 14.7%); assay type: functional; method in brief: as §2
SK-OV-3 [23] = assay: Induction of oxidative stress in human SKOV3 cells assessed as ROS generation by measuring fluorescence intensity at 0.1 to 0.5 uM after 24 hrs by carboxy-H2DCFDA dye-based flow cytometric analysis relative to untreated control; assay type: functional; method in brief: as §5
SK-OV-3 [24] = assay: Induction of apoptosis in human SKOV3 cells assessed as increase in caspase3 activity at 0.2 uM using Ac-DEVDpNA as substrate pretreated for 24 hrs followed by substrate addition and measured for 2 hrs by colorimetric analysis relative to control; assay type: functional; method in brief: as §6

## COc1ccc(C2C3=C(CCCC3=O)Nc3c2c2cc(OC)c(OC)cc2c2cc(OC)c(OC)cc32)cc1 (stereo not drawn)
PC-3
  IC50: 5.79 µM
SK-OV-3 [1]
  IC50: 0.61 µM
HeLa
  IC50: 2.62 µM
HEK-293T
  IC50: 28.3 µM
HT-1080
  IC50: 2.62 µM

## COc1cc2c3c(c4cc(OC)c(OC)cc4c2cc1OC)C(c1cccc2ccccc12)C1=C(CCCC1=O)N3 (stereo not drawn)
PC-3
  IC50: 5.31 µM
SK-OV-3 [1]
  IC50: 2.67 µM
HeLa
  IC50: 6.87 µM
HEK-293T
  IC50: 14.4 µM
HT-1080
  IC50: 3.83 µM

## COc1cc2c3c(c4cc(OC)c(OC)cc4c2cc1OC)C(c1cccc(C(F)(F)F)c1)C1=C(CCCC1=O)N3 (stereo not drawn)
SK-OV-3 [2]
  Activity: Active
SK-OV-3 [3]
  Activity: 14.1%
Homo sapiens [4]
  inhibition: Active
SK-OV-3 [5]
  Activity: Active
SK-OV-3 [6]
  Activity: 204.76%
SK-OV-3 [7]
  fold change (FC): 3.78
SK-OV-3 [8]
  Activity: 2.3%
SK-OV-3 [9]
  Activity: 128.5%
PC-3
  IC50: 11.8 µM
SK-OV-3 [10]
  fold change (FC): 1.58
SK-OV-3 [11]
  inhibition: Active
[12]
  selectivity ratio at 48 h: 77
SK-OV-3 [13]
  Activity: Active
SK-OV-3 [14]
  Activity: Active
SK-OV-3 [15]
  Activity: 33.5%
SK-OV-3 [1]
  IC50: 0.24 µM
HeLa
  IC50: 4.38 µM
SK-OV-3 [16]
  Activity: 22.6%
SK-OV-3 [17]
  Activity: 19.3%
SK-OV-3 [18]
  Activity: Active
Homo sapiens [19]
  inhibition: Active
SK-OV-3 [20]
  Activity: Active
SK-OV-3 [21]
  Activity: 150.3%
HEK-293T
  IC50: 18.5 µM
SK-OV-3 [22]
  Activity: 37.9%
SK-OV-3 [23]
  fold change (FC): 2
SK-OV-3 [24]
  fold change (FC): 2.45
HT-1080
  IC50: 3.89 µM

## COc1ccc(C2C3=C(CCCC3=O)Nc3c2c2cc(OC)c(OC)cc2c2cc(OC)c(OC)cc32)cc1OC (stereo not drawn)
PC-3
  IC50: > 50 µM
SK-OV-3 [1]
  IC50: 11.5 µM
HeLa
  IC50: > 50 µM
HEK-293T
  IC50: > 50 µM
HT-1080
  IC50: 25.7 µM

## COc1cc2c3c(c4cc(OC)c(OC)cc4c2cc1OC)C(c1ccc(Cl)cc1)C1=C(CC(C)(C)CC1=O)N3 (stereo not drawn)
PC-3
  IC50: > 50 µM
SK-OV-3 [1]
  IC50: 15.9 µM
HeLa
  IC50: 38.8 µM
HEK-293T
  IC50: > 50 µM
HT-1080
  IC50: 30.1 µM

## COc1cc(C2C3=C(CC(C)(C)CC3=O)Nc3c2c2cc(OC)c(OC)cc2c2cc(OC)c(OC)cc32)ccc1O (stereo not drawn)
PC-3
  IC50: 23.8 µM
SK-OV-3 [1]
  IC50: 13.6 µM
HeLa
  IC50: 11.7 µM
HEK-293T
  IC50: > 50 µM
HT-1080
  IC50: 9.83 µM

## COc1cc2c3c(c4cc(OC)c(OC)cc4c2cc1OC)C(c1ccc(C(C)C)cc1)C1=C(CC(C)(C)CC1=O)N3 (stereo not drawn)
PC-3
  IC50: > 50 µM
SK-OV-3 [1]
  IC50: 11.5 µM
HeLa
  IC50: > 50 µM
HEK-293T
  IC50: 25.7 µM
HT-1080
  IC50: 32.3 µM

## COc1cc2c3c(c4cc(OC)c(OC)cc4c2cc1OC)C(c1ccc2c(c1)OCO2)C1=C(CC(C)(C)CC1=O)N3 (stereo not drawn)
PC-3
  IC50: 7.7 µM
SK-OV-3 [1]
  IC50: 4.66 µM
HeLa
  IC50: 1.35 µM
HEK-293T
  IC50: 24.6 µM
HT-1080
  IC50: 4.32 µM

## COc1ccc(C2C3=C(CC(C)(C)CC3=O)Nc3c2c2cc(OC)c(OC)cc2c2cc(OC)c(OC)cc32)cc1OC (stereo not drawn)
PC-3
  IC50: 17.6 µM
SK-OV-3 [1]
  IC50: 13.7 µM
HeLa
  IC50: 28.1 µM
HEK-293T
  IC50: 43.5 µM
HT-1080
  IC50: 21.3 µM
